Results as given in ChEMBL document CHEMBL4715736, “Identification of anticancer agents based on the thieno[2,3-b]pyridine and 1H-pyrazole molecular scaffolds” (2016).

Assays:
Format in all cases: functional
[1] = tested on: SNB-75; assay: Growth inhibition of human SNB-75 cells incubated for 48 hrs by sulforhodamine B assay
Outline: (§1)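 NCI DTP 60-line human tumour panel. Dose-response curves were run only for ligands active in the initial 10 µM screen. GI50 (concentration giving 50% of maximal inhibition of proliferation) and TGI (concentration giving total growth inhibition) were derived from these curves.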

[2] = tested on: NCI-H522; assay: Growth inhibition of human NCI-H522 cells incubated for 48 hrs by sulforhodamine B assay
Outline: (§2)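 NCI60 panel at the NCI Developmental Therapeutics Program. Only compounds active in the 10 µM screen went to dose-response testing. GI50, the concentration giving 50% of maximal inhibition of proliferation, and TGI, the concentration giving total growth inhibition, were derived from the dose-response curves.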

[3] = tested on: SN12C; assay: Growth inhibition of human SN12C cells assessed as cell growth at 0.01 uM incubated for 48 hrs by sulforhodamine B assay relative to control; settings: read-out: Activity
[4] = tested on: SF-268; assay: Growth inhibition of human SF-268 cells assessed as cell growth at 0.01 uM incubated for 48 hrs by sulforhodamine B assay relative to control; settings: read-out: Activity
[5] = tested on: 786-0; assay: Growth inhibition of human 786-0 cells assessed as cell growth at 0.1 uM incubated for 48 hrs by sulforhodamine B assay relative to control; settings: read-out: Activity
Outline: (§3)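 NCI Developmental Therapeutics Program NCI60 panel. Compounds that were active in the 10 µM one-dose screen went on to dose–response testing. Growth at each concentration is expressed relative to untreated control (100%). GI50 (concentration giving 50% of maximal inhibition of proliferation) and TGI (concentration giving total growth inhibition) were derived from the curves.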

[6] = tested on: MDA-MB-435; assay: Growth inhibition of human MDA-MB-435 cells assessed as cell growth at 1 uM incubated for 48 hrs by sulforhodamine B assay relative to control; settings: read-out: Activity
[7] = tested on: RXF 393; assay: Growth inhibition of human RXF 393 cells assessed as cell growth at 100 uM incubated for 48 hrs by sulforhodamine B assay relative to control; settings: read-out: Activity
[8] = tested on: SW-620; assay: Growth inhibition of human SW-620 cells incubated for 48 hrs by sulforhodamine B assay; outline: as §1
[9] = tested on: K562; assay: Growth inhibition of human K562 cells incubated for 48 hrs by sulforhodamine B assay; outline: as §2
[10] = tested on: TK-10; assay: Growth inhibition of human TK-10 cells assessed as cell growth at 0.1 uM incubated for 48 hrs by sulforhodamine B assay relative to control; settings: read-out: Activity
[11] = tested on: HCT-15; assay: Growth inhibition of human HCT-15 cells assessed as cell growth at 1 uM incubated for 48 hrs by sulforhodamine B assay relative to control; settings: read-out: Activity
[12] = tested on: UACC-62; assay: Growth inhibition of human UACC-62 cells assessed as cell growth at 1 uM incubated for 48 hrs by sulforhodamine B assay relative to control; settings: read-out: Activity
[13] = tested on: SNB-75; assay: Growth inhibition of human SNB-75 cells assessed as cell growth at 100 uM incubated for 48 hrs by sulforhodamine B assay relative to control; settings: read-out: Activity
[14] = tested on: NCI/ADR-RES; assay: Growth inhibition of human NCI/ADR-RES cells assessed as cell growth at 100 uM incubated for 48 hrs by sulforhodamine B assay relative to control; settings: read-out: Activity
[15] = tested on: UO-31; assay: Growth inhibition of human UO-31 cells assessed as cell growth at 0.01 uM incubated for 48 hrs by sulforhodamine B assay relative to control; settings: read-out: Activity
[16] = tested on: HCT-116; assay: Growth inhibition of human HCT-116 cells incubated for 48 hrs by sulforhodamine B assay; outline: as §2
[17] = tested on: NCI-H226; assay: Growth inhibition of human NCI-H226 cells assessed as cell growth at 0.01 uM incubated for 48 hrs by sulforhodamine B assay relative to control; settings: read-out: Activity
[18] = tested on: MDA-MB-435; assay: Growth inhibition of human MDA-MB-435 cells assessed as cell growth at 0.1 uM incubated for 48 hrs by sulforhodamine B assay relative to control; settings: read-out: Activity
[19] = tested on: NCI-H522; assay: Growth inhibition of human NCI-H522 cells assessed as cell growth at 1 uM incubated for 48 hrs by sulforhodamine B assay relative to control; settings: read-out: Activity
[20] = tested on: IGROV-1; assay: Growth inhibition of human IGROV-1 cells assessed as cell growth at 0.01 uM incubated for 48 hrs by sulforhodamine B assay relative to control; settings: read-out: Activity
[21] = tested on: BT-549; assay: Growth inhibition of human BT-549 cells assessed as cell growth at 100 uM incubated for 48 hrs by sulforhodamine B assay relative to control; settings: read-out: Activity
[22] = tested on: U-251; assay: Growth inhibition of human U-251 cells assessed as cell growth at 0.1 uM incubated for 48 hrs by sulforhodamine B assay relative to control; settings: read-out: Activity
[23] = tested on: OVCAR-3; assay: Growth inhibition of human OVCAR-3 cells incubated for 48 hrs by sulforhodamine B assay; settings: for CC50: read-out: LC50 (the source's name); outline: as §1
[24] = tested on: SK-MEL-5; assay: Growth inhibition of human SK-MEL-5 cells assessed as cell growth at 0.1 uM incubated for 48 hrs by sulforhodamine B assay relative to control; settings: read-out: Activity
[25] = tested on: UO-31; assay: Growth inhibition of human UO-31 cells assessed as cell growth at 1 uM incubated for 48 hrs by sulforhodamine B assay relative to control; settings: read-out: Activity
[26] = tested on: KM12; assay: Growth inhibition of human KM12 cells assessed as cell growth at 0.01 uM incubated for 48 hrs by sulforhodamine B assay relative to control; settings: read-out: Activity
[27] = tested on: COLO 205; assay: Growth inhibition of human COLO 205 cells assessed as cell growth at 100 uM incubated for 48 hrs by sulforhodamine B assay relative to control; settings: read-out: Activity; outline: as §3
[28] = tested on: SF-539; assay: Growth inhibition of human SF-539 cells assessed as cell growth at 1 uM incubated for 48 hrs by sulforhodamine B assay relative to control; settings: read-out: Activity
[29] = tested on: HOP-62; assay: Growth inhibition of human HOP-62 cells assessed as cell growth at 1 uM incubated for 48 hrs by sulforhodamine B assay relative to control; settings: read-out: Activity
[30] = tested on: MDA-MB-468; assay: Growth inhibition of human MDA-MB-468 cells assessed as cell growth at 1 uM incubated for 48 hrs by sulforhodamine B assay relative to control; settings: read-out: Activity
[31] = tested on: SF-268; assay: Growth inhibition of human SF-268 cells assessed as cell growth at 0.1 uM incubated for 48 hrs by sulforhodamine B assay relative to control; settings: read-out: Activity
[32] = tested on: SN12C; assay: Growth inhibition of human SN12C cells assessed as cell growth at 0.1 uM incubated for 48 hrs by sulforhodamine B assay relative to control; settings: read-out: Activity
[33] = tested on: NCI-H23; assay: Growth inhibition of human NCI-H23 cells assessed as cell growth at 100 uM incubated for 48 hrs by sulforhodamine B assay relative to control; settings: read-out: Activity
[34] = tested on: RPMI-8226; assay: Growth inhibition of human RPMI-8226 cells assessed as cell growth at 1 uM incubated for 48 hrs by sulforhodamine B assay relative to control; settings: read-out: Activity
[35] = tested on: SR; assay: Growth inhibition of human SR cells incubated for 48 hrs by sulforhodamine B assay; outline: as §1

Cc1cccc(NC(=O)c2sc3nc4c(cc3c2N)C(=O)CCC4)c1
GI50 [1]: 230 nM
LC50 [1]: > 100000 nM
TGI [1]: ≥ 100000 nM
GI50 [2]: 107 nM
LC50 [2]: > 100000 nM
TGI [2]: 621000 nM
growth at 0.01 µM [3]: 95%
growth at 0.01 µM [4]: 99%
growth at 0.1 µM [5]: 80%
growth at 1 µM [6]: -61%
growth at 100 µM [7]: 5%
GI50 [8]: 193 nM
LC50 (concentration killing 50% of cells) [8]: > 100000 nM
TGI [8]: ≥ 100000 nM
GI50 [9]: 144 nM
LC50 (concentration killing 50% of cells) [9]: > 100000 nM
TGI [9]: > 100000 nM
growth at 0.1 µM [10]: 82%
growth at 1 µM [11]: 24%
growth at 1 µM [12]: 29%
growth at 100 µM [13]: 1%
growth at 100 µM [14]: -3%
growth at 0.01 µM [15]: 88%
GI50 [16]: 280 nM
LC50 (concentration killing 50% of cells) [16]: > 100000 nM
TGI [16]: > 100000 nM
growth at 0.01 µM [17]: 95%
growth at 0.1 µM [18]: 4%
growth at 1 µM [19]: -35%
growth at 0.01 µM [20]: 100%
growth at 100 µM [21]: -11%
growth at 0.1 µM [22]: 74%
GI50 [23]: 256 nM
TGI [23]: 1660 nM
CC50 [23]: ≥ 100000 nM
growth at 0.1 µM [24]: 44%
growth at 1 µM [25]: 55%
growth at 0.01 µM [26]: 95%
growth at 100 µM [27]: -8%
growth at 1 µM [28]: -38%
growth at 1 µM [29]: 30%
growth at 1 µM [30]: 5%
growth at 0.1 µM [31]: 93%
growth at 0.1 µM [32]: 87%
growth at 100 µM [33]: 12%
growth at 1 µM [34]: 36%

CCc1cccc(C)c1NC(=O)c1sc2nc3c(cc2c1N)C(=O)CCC3
GI50 [1]: 212 nM
LC50 [1]: > 100000 nM
growth at 0.01 µM [3]: 97%
growth at 0.01 µM [4]: 97%
growth at 0.1 µM [5]: 89%
GI50 [35]: 403 nM
LC50 [35]: > 100000 nM
TGI [35]: ≥ 100000 nM
growth at 1 µM [6]: -50%
growth at 100 µM [7]: 5%
GI50 [8]: 359 nM
LC50 (concentration killing 50% of cells) [8]: > 100000 nM
TGI [8]: > 100000 nM
GI50 [9]: 341 nM
LC50 (concentration killing 50% of cells) [9]: ≥ 100000 nM
TGI [9]: 15800 nM
growth at 1 µM [11]: 29%
growth at 1 µM [12]: 37%
growth at 100 µM [13]: 29%
growth at 100 µM [14]: 1%
growth at 0.01 µM [15]: 86%
GI50 [16]: 471 nM
LC50 (concentration killing 50% of cells) [16]: > 100000 nM
TGI [16]: > 100000 nM
growth at 0.01 µM [17]: 96%
growth at 0.1 µM [18]: 71%
growth at 0.01 µM [20]: 101%
growth at 0.1 µM [22]: 90%
GI50 [23]: 374 nM
TGI [23]: 2300 nM
CC50 [23]: > 100000 nM
growth at 0.1 µM [24]: 89%
growth at 1 µM [25]: 37%
growth at 0.01 µM [26]: 96%
growth at 100 µM [27]: -31%
growth at 1 µM [28]: 8%
growth at 1 µM [29]: 52%
growth at 1 µM [30]: -8%
growth at 0.1 µM [31]: 96%
growth at 0.1 µM [32]: 92%
growth at 100 µM [33]: 14%
growth at 1 µM [34]: 44%
